Results reported in article PMC3171567 (Steroids, 2011).
Residue numbers refer to the chain shown, from its start. Where two headings read alike, the source gives them in different places. Values belong to the molecule of their own block, whether it stands above or below them.

Assays:
[1] = tested on: androgen receptor expression in LNCaP cells; experiment: AR down-regulation in LNCaP cells, western blot densitometry; type: cell-based, human; details: for AR down-regulation (in words): highest concentration (15 μM) tested
[2] = tested on: LNCaP cells; experiment: Cell proliferation / viability XTT assay, LNCaP; type: cell-based; details: Homo sapiens; for GI50: read-out: Cell growth inhibition GI50 LNCaP; for IC50: read-out: IC50 in DHT stimulated LNCaP cells; for inhibition at 10 µM: read-out: inhibition of LNCaP proliferation
[3] = tested on: LAPC-4 xenografts; experiment: LAPC-4 prostate cancer xenograft anti-tumor efficacy; type: in vivo, male SCID mice; details: for efficacy of oral dosing (in words): 0.15 mmol/kg o.d. p.o. up to day 24; for effect on LAPC-4 tumor growth (in words): third study, 0.15 mmol/kg s.c. once daily
[4] = molecular target: T1, human CYP17 (Homo sapiens, UniProt P05093); experiment: Acetic acid releasing assay for CYP17 activity in 293T-CYP17 cells; type: cell-based; details: read-out: CYP17 IC50, each in duplicate
T1 sequence (P05093 whole entry): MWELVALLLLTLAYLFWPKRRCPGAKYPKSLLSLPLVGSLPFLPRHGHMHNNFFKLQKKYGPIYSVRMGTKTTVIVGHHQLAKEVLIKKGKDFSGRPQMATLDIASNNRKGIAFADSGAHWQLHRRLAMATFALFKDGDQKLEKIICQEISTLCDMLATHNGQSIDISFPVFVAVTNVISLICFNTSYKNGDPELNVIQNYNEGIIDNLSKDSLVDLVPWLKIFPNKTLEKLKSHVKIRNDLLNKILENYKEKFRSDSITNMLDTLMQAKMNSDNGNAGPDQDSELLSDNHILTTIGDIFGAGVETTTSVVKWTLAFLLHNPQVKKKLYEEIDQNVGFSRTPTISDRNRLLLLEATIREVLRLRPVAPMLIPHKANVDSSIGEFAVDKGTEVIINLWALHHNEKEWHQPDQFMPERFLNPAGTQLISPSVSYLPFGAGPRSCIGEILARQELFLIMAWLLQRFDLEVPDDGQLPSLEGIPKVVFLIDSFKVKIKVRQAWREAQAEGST

[5] = molecular target: T2, wild-type AR (in LAPC-4 cells) (Homo sapiens, UniProt P10275); type: binding
T2 sequence (P10275 1-920): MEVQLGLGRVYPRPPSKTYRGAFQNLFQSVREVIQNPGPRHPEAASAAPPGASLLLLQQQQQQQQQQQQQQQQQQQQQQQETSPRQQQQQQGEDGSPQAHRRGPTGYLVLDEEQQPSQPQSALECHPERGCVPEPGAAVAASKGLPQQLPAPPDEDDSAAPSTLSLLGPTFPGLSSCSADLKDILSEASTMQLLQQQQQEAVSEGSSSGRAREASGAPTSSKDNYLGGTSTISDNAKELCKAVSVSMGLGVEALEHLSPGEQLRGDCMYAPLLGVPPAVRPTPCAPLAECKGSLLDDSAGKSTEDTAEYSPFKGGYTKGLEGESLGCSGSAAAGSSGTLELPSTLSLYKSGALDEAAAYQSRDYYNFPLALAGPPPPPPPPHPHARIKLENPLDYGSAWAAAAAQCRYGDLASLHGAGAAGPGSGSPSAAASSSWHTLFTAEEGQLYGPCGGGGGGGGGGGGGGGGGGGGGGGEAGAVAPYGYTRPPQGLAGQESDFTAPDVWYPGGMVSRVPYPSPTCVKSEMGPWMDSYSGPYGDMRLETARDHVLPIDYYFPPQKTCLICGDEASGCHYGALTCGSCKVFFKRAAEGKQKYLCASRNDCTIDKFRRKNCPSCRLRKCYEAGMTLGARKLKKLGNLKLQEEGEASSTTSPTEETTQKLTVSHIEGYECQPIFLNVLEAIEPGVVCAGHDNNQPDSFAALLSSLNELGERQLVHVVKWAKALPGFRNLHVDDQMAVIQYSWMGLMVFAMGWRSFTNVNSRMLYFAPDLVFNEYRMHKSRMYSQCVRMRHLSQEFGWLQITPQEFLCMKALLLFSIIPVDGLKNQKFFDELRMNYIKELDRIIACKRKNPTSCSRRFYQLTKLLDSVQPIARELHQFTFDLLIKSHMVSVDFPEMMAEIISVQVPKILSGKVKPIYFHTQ

[6] = molecular target: T3, mutant T877A AR (in LNCaP cells) (Homo sapiens, UniProt P10275, T878A); type: binding
T3 sequence (P10275 1-920 T878A): T2 sequence (P10275 1-920) with T878A

[7] = tested on: LAPC-4 cells; experiment: Cell proliferation / viability XTT assay, LAPC-4; type: cell-based; details: Homo sapiens; for GI50: LAPC4, read-out: Cell growth inhibition GI50 LAPC-4; for IC50: LAPC4, read-out: IC50 in DHT stimulated LAPC4 proliferation
In short: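 Cells moved to steroid-free medium (phenol red-free RPMI, 5% dextran-coated charcoal-treated serum, 1% penicillin/streptomycin) 3 days before plating at 1.5 × 10^4 cells/well. After 24 h attachment, they were given steroid-free medium with ethanol vehicle, androgens and/or test compound, changed every three days. Viability was read by XTT absorbance on day 7. Each result is the average of at least three wells.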

[8] = tested on: androgen-induced AR transcription; experiment: Transcriptional activation luciferase assay; type: cell-based, human; details: LNCaP, ARR-2 reporter, with or without DHT
In short: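 LNCaP cells were kept steroid-free for 3 days, plated at 1 × 10^5 cells/well, then co-transfected with ARR2-Luc and Renilla pRL-null using Lipofectamine 2000. After 24 h at 37 °C, cells in serum-free phenol red-free RPMI were treated in triplicate with DHT, ethanol vehicle and/or test compound for 18 h. A dual luciferase read-out gave fold induction over control, normalized to Renilla.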

[9] = tested on: prostate, seminal vesicles, and the testes; experiment: Urogenital tissue weights in LAPC-4 xenograft mice; type: in vivo, male SCID mice; details: 31 days, 0.15 mmol/kg; 3 and 5 s.c. b.i.d., 4 and 5-acetate p.o.
In short: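 Male SCID mice, 4–6 weeks old, housed pathogen-free with food and water ad libitum. LAPC-4 cells were scraped into DPBS, pelleted and resuspended in Matrigel (10 mg/ml) at 2.0 × 10^7 cells/mL before inoculation. Vehicle was 0.3% HPC; test compounds were given at 0.15 mmol/kg. After 31 days of treatment, prostate, seminal vesicles and testes were excised and weighed and compared with vehicle controls.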

[10] = tested on: AR protein in LAPC-4 tumors; experiment: AR protein levels in excised LAPC-4 tumors, western blot; type: in vivo, male SCID mice
[11] = Toxicity monitoring in LAPC-4 xenograft mice; type: in vivo, male SCID mice; details: third study; for deaths of mice: 10 mice per group
[12] = molecular target: T1, human CYP17; details: read-out: CYP17 IC50; value for 5; cited from earlier work
[13] = first study, 0.15 mmol/kg s.c. b.i.d.

Compound: C[C@]12CC[C@H](O)CC1=CC[C@@H]1[C@@H]2CC[C@]2(C)C(n3cnc4ccccc43)CC[C@@H]12 (stereo partly drawn) [Compound 10, 3β-Hydroxy-17-(1H-benzimidazol-1-yl)androsta-5-ene]
AR down-regulation (in words) [1]: did not cause down-regulation of AR expression

Compound: C[C@]12CC[C@H](O)C[C@@H]1CC[C@@H]1[C@@H]2CC[C@]2(C)C(n3cnc4ccccc43)=CC[C@@H]12 [Compound 15, 3β-Hydroxy-17-(1H-benzimidazol-1-yl)-5α-androsta-16-ene]
GI50 [2]: 17.6 µM
AR down-regulation (in words) [1]: did not cause down-regulation of AR expression

Compound: C[C@]12CC[C@H](OS(N)(=O)=O)CC1=CC[C@@H]1[C@@H]2CC[C@]2(C)C(n3cnc4ccccc43)=CC[C@@H]12 [Compound 9, 3β-O-Sulfamoyl-17-(1H-benzimidazol-1-yl)androsta-5,16-dien]
effect on LAPC-4 tumor growth, oral (in words) ([3]; administered orally as described for 5): did not show any significant effect on LAPC-4 tumor growth

Compound: C[C@]12CC[C@@H](N=[N+]=[N-])CC1=CC[C@@H]1[C@@H]2CC[C@]2(C)C(n3cnc4ccccc43)=CC[C@@H]12 [Compound 8, 3α-Azido-17-(1H-benzimidazol-1-yl)androsta-5,16-dien]
IC50 [4]: 0.12 µM
EC50 [5]: 2.46 µM
binding affinity to the wild-type AR compared to 5 (in words) [5]: greatly reduced
EC50 [6]: 4.34 µM
binding to the mutant AR compared to 5 (in words) [6]: greatly reduced
GI50 [2]: 7 µM
IC50 [2]: 16 µM
inhibition at 10 µM [2]: 60%
GI50 [7]: 19 µM
IC50 [7]: 19 µM
AR agonist/antagonist character in transcriptional activation studies [8]: pure AR antagonists
AR down-regulation (in words) [1]: did not cause down-regulation of AR expression

Compound: CC(=O)O[C@H]1CC[C@@]2(C)C(=CC[C@@H]3[C@@H]2CC[C@]2(C)C(c4cccnc4)=CC[C@@H]32)C1 [Compound 4, 3β-Acetoxy-17-(3-pyridyl)androsta-5,16-dien, reference compound]
efficacy of oral dosing (in words) ([3]; first study): neither compound demonstrated any significant efficacy
seminal vesicles size/weight (in words) [9]: significantly reduced the size of the seminal vesicles

Compound: C[C@]12CCC(F)CC1=CC[C@@H]1[C@@H]2CC[C@]2(C)C(n3cnc4ccccc43)=CC[C@@H]12 (some centres unmarked) [Compound 6, 3ξ-Fluoro-17-(1H-benzimidazol-1-yl)androsta-5,16-dien]
IC50 [4]: 0.15 µM
EC50 [5]: 0.934 µM
reduction of wild-type AR binding compared to 5 ([5]; ratio of EC50 to that of 5): 2.3 fold
EC50 [6]: 1.6 µM
binding to the mutant AR compared to 5 (in words) [6]: not significantly different from binding of 5
GI50 [2]: 8 µM
IC50 [2]: 8 µM
inhibition at 10 µM [2]: 85%
GI50 [7]: 16 µM
IC50 [7]: 7 µM
AR agonist/antagonist character in transcriptional activation studies [8]: pure AR antagonists
AR down-regulation ([1]; 15 μM, 24 hours): 50%
efficacy versus LAPC-4 xenografts relative to 5 ([3]; on equimolar basis): ~ 2 fold
effect on LAPC-4 tumor growth (in words) [3]: as effective in inhibiting LAPC-4 tumor growth as twice daily administration of 5
effect on AR protein levels in tumors (in words) ([10]; third study, 0.15 mmol/kg s.c., twice daily administration): only a minor and statistically insignificant effect on AR protein levels
changes in mouse weights (in words) [11]: no changes in mouse weights were observed
deaths of mice ([11]; 0.15 mmol/kg s.c. once daily): five mice
deaths of mice ([11]; 0.15 mmol/kg s.c. twice daily): two mice
signs of toxicity at internal examination (in words) ([11]; necropsy): no overt signs toxicity were seen

GI50 [2]: 6 µM
Compound: C[C@]12CC[C@H](O)CC1=CC[C@@H]1[C@@H]2CC[C@]2(C)C(n3cnc4ccccc43)=CC[C@@H]12 [Compound 5, 3β-Hydroxy-17-(1H-benzimidazol-1-yl)androsta-5,16-dien]
GI50 [7]: 3.2 µM
inhibition of growth of LAPC-4 tumors (in words) [3, 13]: most effective therapy in inhibiting the growth of LAPC-4 tumors
average tumor volume on day 31 (in words) ([3]; first study, 0.15 mmol/kg s.c. b.i.d., vs control p = 0.0001, 4 p = 0.005, 3 p = 0.053, 5-acetate p = 0.006): smaller average tumor volume on day 31
final tumor weights (in words) ([3]; first study, 31 days of treatment, vs control, 3, and castration, p < 0.05): significantly reduced
oral activity (in words) ([3]; preclinical studies): not orally active
effect on LAPC-4 tumor growth (in words) [3]: did not have a significant effect on tumor growth
prostate size/weight (in words) [9]: reduced the size of the prostate, although the reduction was not quite significant
seminal vesicles size/weight (in words) [9]: significantly reduced the size of the seminal vesicles and testes
testes size/weight (in words) [9]: significantly reduced the size of the seminal vesicles and testes
IC50 [12]: 0.047 µM

Compound: C[C@]12CC[C@H](O)CC1=CC[C@@H]1[C@@H]2CC[C@]2(C)C(c3cccnc3)=CC[C@@H]12 [Compound 3, 3β-Hydroxy-17-(3-pyridyl)androsta-5,16-dien]
efficacy of oral dosing (in words) ([3]; first study): neither compound demonstrated any significant efficacy
effect on AR levels in tumors (in words) [10, 13]: no significant effect on AR levels
prostate size/weight (in words) [9]: failed to significantly reduce the size of any of the organs
seminal vesicles size/weight (in words) [9]: failed to significantly reduce the size of any of the organs
testes size/weight (in words) [9]: failed to significantly reduce the size of any of the organs
